Measured values taken from ChEMBL document CHEMBL1123921, “Quinolonecarboxylic acids. 2. Synthesis and antibacterial evaluation of 7-oxo-2,3-dihydro-7H-pyrido[1,2,3-de][1,4]benzothiazine-6-carboxylic acids” (J Med Chem, 1987).
Converted amounts (≈) assume the structure as drawn.

Tests used:
Assay type in all cases: functional
Staphylococcus aureus = experiment: In vitro antibacterial activity against clinical isolates of Staphylococcus aureus 18773 (gram-positive) by agar dilution assay.
In short: (§1)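 Agar dilution on Isosensitest agar; compound incorporated by twofold serial dilution. Overnight broth cultures delivered by multipoint inoculator at 10⁵ CFU per point. Plates read after 18 h at 37 °C. MIC taken as the lowest concentration giving complete growth inhibition.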

Escherichia coli = experiment: In vitro antibacterial activity against clinical isolates of Escherichia coli 15 (gram negative) by agar dilution assay.; in short: as §1
Morganella morganii = experiment: In vitro antibacterial activity against clinical isolates of Proteus morganii 27 (gram negative) by agar dilution assay.; in short: as §1
Pseudomonas aeruginosa = experiment: In vitro antibacterial activity against clinical isolates of Pseudomonas aeruginosa 2437 (gram negative) by agar dilution assay.; in short: as §1
Klebsiella pneumoniae = experiment: In vitro antibacterial activity against clinical isolates of Klebsiella pneumoniae-4 (gram negative) by agar dilution assay.; in short: as §1
Enterobacter cloacae = experiment: In vitro antibacterial activity against clinical isolates of Enterobacter cloacae 041 (gram negative) by agar dilution assay.; in short: as §1

Row | Structure (SMILES) | MIC (Staphylococcus aureus) [µg/mL] | MIC (Escherichia coli) [µg/mL] | MIC (Morganella morganii) [µg/mL] | MIC (Pseudomonas aeruginosa) [µg/mL] | MIC (Klebsiella pneumoniae) [µg/mL] | MIC (Enterobacter cloacae) [µg/mL]
1 | O=C(O)c1cn2c3c(c(Cl)c(F)cc3c1=O)SCC2 | 0.39 (≈ 1.3 µM) | 0.39 (≈ 1.3 µM) | 6.25 (≈ 20.9 µM) | > 25 | 0.78 (≈ 2.6 µM) | 0.39 (≈ 1.3 µM)
2 | O=C(O)c1cn2c3c(cc(N4CCCC4)cc3c1=O)SCC2 | 50 (≈ 158 µM) | 50 (≈ 158 µM) | – | 100 (≈ 316 µM) | – | –
3 | O=C(O)c1cn2c3c(c(N4CCSCC4)c(F)cc3c1=O)SCC2 | 0.78 (≈ 2.13 µM) | 3.12 (≈ 8.51 µM) | 6.25 (≈ 17.1 µM) | > 50 | 1.56 (≈ 4.26 µM) | 1.56 (≈ 4.26 µM)
4 | CN1CCN(c2cc3c4c(c2)c(=O)c(C(=O)O)cn4CCS3)CC1 | 100 (≈ 289 µM) | 100 (≈ 289 µM) | 100 (≈ 289 µM) | > 100 | – | –
5 | O=C(O)c1cn2c3c(cc(N4CCOCC4)cc3c1=O)SCC2 | > 50 | > 50 | > 50 | 6.25 (≈ 18.8 µM) | > 50 | > 50
6 | CCOC(=O)N1CCN(c2c(F)cc3c(=O)c(C(=O)O)cn4c3c2SCC4)CC1 | 0.39 (≈ 0.925 µM) | 6.25 (≈ 14.8 µM) | > 50 | > 50 | 6.25 (≈ 14.8 µM) | 6.25 (≈ 14.8 µM)
7 | O=C(O)c1cn2c3c(c(N4CCN(C(=O)C(F)(F)F)CC4)c(F)cc3c1=O)SCC2 | 1.56 (≈ 3.5 µM) | < 0.39 | 1.56 (≈ 3.5 µM) | 12.5 (≈ 28.1 µM) | < 0.39 | < 0.39
8 | O=C(O)c1cn2c3c(c(N4CCNCC4)c(F)cc3c1=O)SCC2 | 0.78 (≈ 2.23 µM) | 0.39 (≈ 1.12 µM) | 1.56 (≈ 4.46 µM) | 12.5 (≈ 35.8 µM) | < 0.39 | < 0.39
9 | O=C(O)c1cn2c3c(c(Cl)c(Cl)cc3c1=O)SCC2 | 0.78 (≈ 2.47 µM) | > 50 | 1.56 (≈ 4.93 µM) | > 50 | 12.5 (≈ 39.5 µM) | > 50
10 | O=C(O)c1cn2c3c(cc(N4CCNCC4)cc3c1=O)SCC2 | > 50 | > 50 | 50 (≈ 151 µM) | 50 (≈ 151 µM) | 50 (≈ 151 µM) | 50 (≈ 151 µM)
11 | O=C(O)c1cn2c3c(c(Cl)c(N4CCOCC4)cc3c1=O)SCC2 | > 50 | 6.25 (≈ 17 µM) | > 50 | 6.25 (≈ 17 µM) | > 50 | > 50
12 | O=C(O)c1cn2c3c(c(Cl)c(F)cc3c1=O)S(=O)(=O)CC2 | – | > 50 | – | – | – | –
13 | O=C(O)c1cn2c3c(c(N4CCCC4)c(F)cc3c1=O)SCC2 | < 0.39 | 1.56 (≈ 4.67 µM) | 3.12 (≈ 9.33 µM) | 3.12 (≈ 9.33 µM) | 1.56 (≈ 4.67 µM) | 1.56 (≈ 4.67 µM)
14 | O=C(O)c1cn2c3c(cccc3c1=O)SCC2 | 25 (≈ 101 µM) | 6.25 (≈ 25.3 µM) | 12.5 (≈ 50.6 µM) | 50 (≈ 202 µM) | 25 (≈ 101 µM) | 25 (≈ 101 µM)
15 | O=C(O)c1cn2c3c(cc(F)cc3c1=O)S(=O)(=O)CC2 | > 50 | 100 (≈ 336 µM) | – | > 50 | – | –
16 | CCn1cc(C(=O)O)c(=O)c2cc(F)c(N3CCNCC3)cc21 [NORFLOXACIN] | 0.19 (≈ 0.595 µM) | 0.19 (≈ 0.595 µM) | 0.78 (≈ 2.44 µM) | 1.56 (≈ 4.89 µM) | 0.19 (≈ 0.595 µM) | 0.39 (≈ 1.22 µM)
17 | O=C(O)c1cn2c3c(cccc3c1=O)S(=O)(=O)CC2 | > 100 | 100 (≈ 358 µM) | > 100 | 100 (≈ 358 µM) | > 100 | > 100
18 | O=C(O)c1cn2c3c(cc(N4CCN(C(=O)C(F)(F)F)CC4)cc3c1=O)SCC2 | 50 (≈ 117 µM) | > 50 | > 50 | 100 (≈ 234 µM) | – | –

Row | Structure (SMILES) | MIC (Staphylococcus aureus) [µg/mL] | MIC (Escherichia coli) [µg/mL] | MIC (Morganella morganii) [µg/mL] | MIC (Pseudomonas aeruginosa) [µg/mL] | MIC (Klebsiella pneumoniae) [µg/mL] | MIC (Enterobacter cloacae) [µg/mL]
19 | O=C(O)c1cn2c3c(cc(N4CCN(Cc5ccccc5)CC4)cc3c1=O)SCC2 | 50 (≈ 119 µM) | 50 (≈ 119 µM) | > 50 | > 50 | – | –
20 | O=C(O)c1cn2c3c(cc(F)c(Cl)c3c1=O)SCC2 | > 50 | > 50 | > 50 | > 50 | > 50 | > 50
21 | O=C(O)c1cn2c3c(c(N4CCN(CC(F)(F)F)CC4)c(F)cc3c1=O)SCC2 | 0.39 (≈ 0.904 µM) | > 50 | > 50 | > 50 | > 50 | > 50
22 | O=C(O)c1cn2c3c(cc(Cl)cc3c1=O)SCC2 | 25 (≈ 88.7 µM) | 3.12 (≈ 11.1 µM) | 6.25 (≈ 22.2 µM) | > 100 | 6.25 (≈ 22.2 µM) | 12.5 (≈ 44.4 µM)
23 | O=C(O)c1cn2c3c(c(N4CCCC4)c(F)cc3c1=O)[S+]([O-])CC2 (stereo not drawn) | 12.5 (≈ 35.7 µM) | 12.5 (≈ 35.7 µM) | > 50 | > 50 | 25 (≈ 71.4 µM) | 50 (≈ 143 µM)
24 | CC1CN(c2c(F)cc3c(=O)c(C(=O)O)cn4c3c2SCC4)CC(C)N1 (stereo not drawn) | 3.12 (≈ 8.27 µM) | 6.25 (≈ 16.6 µM) | 25 (≈ 66.2 µM) | 100 (≈ 265 µM) | 6.25 (≈ 16.6 µM) | 3.12 (≈ 8.27 µM)
25 | CCn1cc(C(=O)O)c(=O)c2cnc(N3CCNCC3)nc21 [PIPEMIDIC ACID] | 3.12 (≈ 10.3 µM) | 0.39 (≈ 1.29 µM) | 3.12 (≈ 10.3 µM) | > 25 | 0.78 (≈ 2.57 µM) | 0.78 (≈ 2.57 µM)
26 | O=C(O)c1cn2c3c(cc(F)c(N4CCCC4)c3c1=O)SCC2 | > 100 | > 100 | – | – | > 100 | –
27 | O=C(O)c1cn2c3c(cc(N4CCCC4)c(Cl)c3c1=O)SCC2 | 100 (≈ 285 µM) | > 100 | > 100 | > 100 | > 100 | –
28 | O=C(O)c1cn2c3c(c(N4CCCC4)c(F)cc3c1=O)S(=O)(=O)CC2 | 3.12 (≈ 8.52 µM) | 3.12 (≈ 8.52 µM) | > 50 | > 50 | 25 (≈ 68.2 µM) | 25 (≈ 68.2 µM)
29 | O=C(O)c1cn2c3c(c(Cl)c(F)cc3c1=O)[S+]([O-])CC2 (stereo not drawn) | > 100 | > 100 | > 100 | > 100 | > 100 | > 100
30 | O=C(O)c1cn2c3c(cc(F)c(N4CCNCC4)c3c1=O)SCC2 | > 100 | > 100 | > 100 | > 100 | > 100 | > 100
31 | O=C(O)c1cn2c3c(cc(N4CCN(CCO)CC4)cc3c1=O)SCC2 | 100 (≈ 266 µM) | 100 (≈ 266 µM) | > 50 | > 100 | – | –
32 | CN1CCN(c2cc3c(=O)c(C(=O)O)cn4c3c(c2Cl)SCC4)CC1 | > 50 | > 50 | > 50 | 6.25 (≈ 16.5 µM) | > 50 | > 50
33 | O=C(O)c1cn2c3c(c(Cl)c(N4CCCC4)cc3c1=O)SCC2 | > 50 | > 50 | > 50 | > 50 | > 50 | > 50
34 | O=C(O)c1cn2c3c(cc(F)cc3c1=O)SCC2 | 6.25 (≈ 23.6 µM) | 0.78 (≈ 2.94 µM) | 3.12 (≈ 11.8 µM) | 50 (≈ 188 µM) | 3.12 (≈ 11.8 µM) | 6.25 (≈ 23.6 µM)
35 | O=C(O)c1cn2c3c(ccc(C(F)(F)F)c3c1=O)SCC2 | > 50 | > 50 | > 50 | 100 (≈ 317 µM) | > 50 | > 50
36 | CC1COc2c(N3CCN(C)CC3)c(F)cc3c(=O)c(C(=O)O)cn1c23 (stereo not drawn) [OFLOXACIN] | 0.19 (≈ 0.526 µM) | 0.19 (≈ 0.526 µM) | 0.78 (≈ 2.16 µM) | 1.56 (≈ 4.32 µM) | 0.39 (≈ 1.08 µM) | 0.19 (≈ 0.526 µM)
